Drawing on ChEMBL document CHEMBL4732029, “Synthesis and evaluation of bis(imino)anthracene derivatives as G-quadruplex ligands” (RSC Med Chem, 2021), this text covers IC50 for eleven molecules.

Each structure is given as a SMILES string.

Holding throughout (assay type): functional, cell-based
The test system of experiment [1] is HeLa. The experiment is described as follows: Cytotoxicity against human HeLa cells. The procedure, abridged:
(§1)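 HeLa cells (ATCC CCL-2) were exposed to each compound at 100, 30, 10 and 1 µM for 24 h. Viability was read by PrestoBlue absorbance and normalized to a DMSO negative control; doxorubicin served as positive control. Data are mean and SEM. IC50 came from the percentage viability plotted against log concentration, with R squared reported.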

Experiment [2] relates to HeLa. As to the kind of experiment: Cytotoxicity against human HeLa cells assessed as reduction in cell viability incubated for 24 hrs by MTT assay.
For experiment [3], the system named is HeLa. As to the kind of experiment: Cytotoxicity against human HeLa cells assessed as reduction in cell viability incubated for 24 hrs by presto blue assay. The procedure, abridged:
as §1

Consider `CN(C)CCNC(=O)c1cccn2c(=O)c3cc4ccccc4cc3nc12`, for which the midpoint of inhibition in the experiment on HeLa [1], the IC50, lay at 0.46 µM.
Turning to `CN(C)c1ccc(Nc2c3ccc(NC(=O)CCN4CCCC4)cc3nc3cc(NC(=O)CCN4CCCC4)ccc23)cc1`, in the experiment on HeLa [2], the IC50 (commonly the midpoint of a concentration-inhibition curve) was determined as 5.25 µM.
Take `C(=N\CCc1c[nH]c2ccccc12)/c1c2ccccc2c(/C=N/CCc2c[nH]c3ccccc23)c2ccccc12`: the IC50 in the experiment on HeLa [3] was found to be 30.6 µM.
On the same count and under the same terms, as for `C(=N\CCN1CCCCC1)/c1c2ccccc2c(/C=N/CCN2CCCCC2)c2ccccc12`, the figure is 23.8 µM.
`C(=N\Cc1ccc2c(c1)OCO2)/c1c2ccccc2c(/C=N/Cc2ccc3c(c2)OCO3)c2ccccc12`: in the experiment on HeLa [3], the IC50 worked out at 18 µM.
With `Cc1cnc(/N=C/c2c3ccccc3c(/C=N/c3ncc(C)s3)c3ccccc23)s1`, the IC50 in the experiment on HeLa [3] is 20.5 µM.
The molecule `Cc1cc2c3c([n+](C)c4ccc(F)cc4c3c1)-c1cc(F)ccc1N2C` gave an IC50 in the experiment with HeLa [1] of 0.2 µM.
Still for that read-out and setting: as for `Cc1cnc(CNC(=O)c2c(=O)c3ccc(N4CCCN(C)CC4)nc3n3c2sc2ccccc23)cn1` [CX-5461], the figure is 6.89 µM; as for `COc1cccc2c1C(=O)c1c(O)c3c(c(O)c1C2=O)C[C@@](O)(C(=O)CO)C[C@@H]3O[C@H]1C[C@H](N)[C@H](O)[C@H](C)O1` [DOXORUBICIN], 0.374 µM; as for `COc1cccc2c1C(=O)c1c(O)c3c(c(O)c1C2=O)C[C@@](O)(C(=O)CO)C[C@@H]3O[C@H]1C[C@H](N2CCO[C@H](OC)C2)[C@H](O)[C@H](C)O1` [NEMORUBICIN], 0.08 µM.
Still for that read-out and setting: as for `CN1CCC[C@H]1CCNC(=O)c1cn2c3c(c(N4CCC(c5cnccn5)C4)c(F)cc3c1=O)Oc1cc3ccccc3cc1-2` (stereo partly specified) [QUARFLOXIN], the figure is 4.44 µM.
